From ChEMBL document CHEMBL1800025 (J Med Chem, 2011) come the findings set out here.

The target of experiment [1] is Serine/threonine-protein kinase pim-1 (Homo sapiens, UniProt P11309). Put plainly: Inhibition of human recombinant Pim1. Put shortly: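 Kinase assayed in buffer C (25 mM Mops pH 7.2, 60 mM beta-glycerophosphate, 30 mM p-nitrophenylphosphate, 15 mM MgCl2, 5 mM EGTA, 1 mM DTT, 0.1 mM vanadate) with 1 mg/mL histone H1. DMSO controls.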
The species entered for another experiment is Sus scrofa. Put plainly: Inhibition of pig brain CK1 delta/epsilon using RRKHAAIGpSAYSITA as substrate at 10 uM. The essentials:
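Native CK1δ/ε from porcine brain, assayed in 3-fold diluted buffer C with 25 μM CKS peptide substrate. 15 μM ATP final, 30 C. Activity is percent of uninhibited control after blank subtraction, with DMSO controls. Inhibitor tested over a range of concentrations up to 10 μM.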

Experiment [2] deals with Cyclin-dependent kinase 5/p25 (Homo sapiens). As to the kind of experiment: Inhibition of human recombinant CDK5/p25 at 10 uM.
Experiment [3] deals with Dual specificity protein kinase CLK1 (Mus musculus, UniProt P22518). Put plainly: Inhibition of mouse recombinant GST-tagged CLK1 using GRSRSRSRSRSR as substrate. Put shortly: (§1)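 Mouse GST-fusion CLK1 or CLK3 expressed in E. coli. Assay buffer A (Tris-HCl pH 7.5, MgCl2, EGTA, DTT, heparin) plus 0.15 mg/mL BSA. RS peptide 1 μg/assay, 15 μM ATP final, 30 C. Blank subtracted; activity expressed as percent of activity without inhibitor. DMSO controls. Concentration range up to 10 μM.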
Sequence of Dual specificity protein kinase CLK1 (P22518 whole entry, the tested form may be a part): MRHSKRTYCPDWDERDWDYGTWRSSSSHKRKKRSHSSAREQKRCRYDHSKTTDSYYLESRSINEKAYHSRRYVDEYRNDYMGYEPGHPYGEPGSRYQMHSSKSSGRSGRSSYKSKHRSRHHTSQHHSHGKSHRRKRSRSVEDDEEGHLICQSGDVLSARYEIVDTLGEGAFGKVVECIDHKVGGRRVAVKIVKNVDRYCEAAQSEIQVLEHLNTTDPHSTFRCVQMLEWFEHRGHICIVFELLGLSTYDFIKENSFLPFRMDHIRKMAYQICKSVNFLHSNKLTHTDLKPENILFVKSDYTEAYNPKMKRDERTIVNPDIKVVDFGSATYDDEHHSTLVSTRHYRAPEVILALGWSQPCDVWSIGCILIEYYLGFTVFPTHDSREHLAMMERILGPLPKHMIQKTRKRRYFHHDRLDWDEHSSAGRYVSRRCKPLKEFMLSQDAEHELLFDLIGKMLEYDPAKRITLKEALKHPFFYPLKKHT

Experiment [4] deals with Dual specificity tyrosine-phosphorylation-regulated kinase 1A (Rattus norvegicus, UniProt Q63470). As to the kind of experiment: Inhibition of rat recombinant GST-tagged DYRK1A using KKISGRLSPIMTEQ as substrate and [gamma32]-ATP after 30 mins by scintillation counting. The essentials: (§2)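 GST fusion kinases expressed in E. coli and purified on glutathione-agarose; DYRK1A is rat, DYRK2 is human. Assay buffer A (25 mM Tris-HCl pH 7.5, 10 mM MgCl2, 1 mM EGTA, 1 mM DTT, 50 μg/mL heparin) plus 0.15 mg/mL BSA. Product captured on P81 paper, washed in 1% phosphoric acid, scintillation counted. Activity expressed as percent of uninhibited control.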

In experiment [5] the target is T1, Dual specificity tyrosine-phosphorylation-regulated kinase 2 (Homo sapiens, UniProt Q92630).
T1 sequence (Q92630 whole entry): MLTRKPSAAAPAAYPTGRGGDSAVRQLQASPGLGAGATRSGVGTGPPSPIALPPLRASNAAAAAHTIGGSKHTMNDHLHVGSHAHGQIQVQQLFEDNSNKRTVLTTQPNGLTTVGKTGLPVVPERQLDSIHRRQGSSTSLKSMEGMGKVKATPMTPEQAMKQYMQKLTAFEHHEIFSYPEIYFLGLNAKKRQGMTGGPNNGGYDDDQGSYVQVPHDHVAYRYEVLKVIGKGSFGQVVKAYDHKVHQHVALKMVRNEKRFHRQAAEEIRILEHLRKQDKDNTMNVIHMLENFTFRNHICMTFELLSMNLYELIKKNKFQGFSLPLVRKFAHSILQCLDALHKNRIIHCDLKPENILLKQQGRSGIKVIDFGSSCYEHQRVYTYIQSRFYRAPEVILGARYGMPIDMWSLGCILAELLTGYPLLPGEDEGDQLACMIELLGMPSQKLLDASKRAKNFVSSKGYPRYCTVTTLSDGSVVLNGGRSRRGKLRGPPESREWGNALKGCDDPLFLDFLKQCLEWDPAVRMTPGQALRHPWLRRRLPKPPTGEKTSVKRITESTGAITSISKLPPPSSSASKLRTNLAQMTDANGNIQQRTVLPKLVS
As to the kind of experiment: Inhibition of human recombinant GST-tagged DYRK2 using KKISGRLSPIMTEQ as substrate and [gamma32]-ATP after 30 mins by scintillation counting. The essentials: as §2

The target of experiment [6] is Dual specificity protein kinase CLK3 (Mus musculus, UniProt O35492). Put plainly: Inhibition of mouse recombinant GST-tagged CLK3 using GRSRSRSRSRSR as substrate. Put shortly: as §1
Sequence of Dual specificity protein kinase CLK3 (O35492 whole entry): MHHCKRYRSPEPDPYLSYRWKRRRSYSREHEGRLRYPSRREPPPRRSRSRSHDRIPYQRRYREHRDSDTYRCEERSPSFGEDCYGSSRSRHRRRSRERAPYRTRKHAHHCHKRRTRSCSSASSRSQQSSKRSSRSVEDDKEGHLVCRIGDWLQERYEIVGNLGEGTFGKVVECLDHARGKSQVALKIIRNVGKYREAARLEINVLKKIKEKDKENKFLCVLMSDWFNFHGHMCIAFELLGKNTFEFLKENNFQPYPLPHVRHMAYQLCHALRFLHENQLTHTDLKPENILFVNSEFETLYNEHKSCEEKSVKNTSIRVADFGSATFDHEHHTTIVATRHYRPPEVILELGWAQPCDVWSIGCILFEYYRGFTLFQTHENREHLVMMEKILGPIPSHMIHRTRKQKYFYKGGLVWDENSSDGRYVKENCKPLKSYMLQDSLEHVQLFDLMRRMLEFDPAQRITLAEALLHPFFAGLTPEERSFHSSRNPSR
Experiment [7] deals with Glycogen synthase kinase-3 alpha/beta (Sus scrofa). Put plainly: Inhibition of pig brain GSK-3alpha/beta.
Experiment [8] has as its target Cyclin-dependent kinase 5/CDK5 activator 1 (Homo sapiens) (UniProt Q00535+Q15078). Put plainly: Inhibition of human recombinant CDK5/p25 at 10 uM. It counts as protein-complex assay. Put shortly: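 Kinase assayed in buffer C (25 mM Mops pH 7.2, 60 mM beta-glycerophosphate, 30 mM p-nitrophenylphosphate, 15 mM MgCl2, 5 mM EGTA, 1 mM DTT, 0.1 mM vanadate) with 1 mg/mL histone H1. 15 μM ATP final, 30 C. Activity is percent of activity without inhibitor, after blank subtraction. DMSO controls.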

Activity calls are given as the source filed them. No cut-off for these calls is given here. A value given as a limit tells only on which side of the number the result lay.

Sequence of Serine/threonine-protein kinase pim-1 (P11309 whole entry): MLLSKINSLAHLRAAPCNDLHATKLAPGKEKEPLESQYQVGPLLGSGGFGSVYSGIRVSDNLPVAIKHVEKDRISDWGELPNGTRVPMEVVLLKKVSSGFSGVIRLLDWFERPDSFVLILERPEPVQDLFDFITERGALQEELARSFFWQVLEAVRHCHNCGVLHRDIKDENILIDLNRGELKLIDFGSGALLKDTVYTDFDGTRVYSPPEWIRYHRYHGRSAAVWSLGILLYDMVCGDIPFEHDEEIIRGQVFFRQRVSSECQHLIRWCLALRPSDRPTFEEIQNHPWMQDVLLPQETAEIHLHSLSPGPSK
Sequence of Cyclin-dependent kinase 5/CDK5 activator 1 (Homo sapiens) (Q00535 whole entry): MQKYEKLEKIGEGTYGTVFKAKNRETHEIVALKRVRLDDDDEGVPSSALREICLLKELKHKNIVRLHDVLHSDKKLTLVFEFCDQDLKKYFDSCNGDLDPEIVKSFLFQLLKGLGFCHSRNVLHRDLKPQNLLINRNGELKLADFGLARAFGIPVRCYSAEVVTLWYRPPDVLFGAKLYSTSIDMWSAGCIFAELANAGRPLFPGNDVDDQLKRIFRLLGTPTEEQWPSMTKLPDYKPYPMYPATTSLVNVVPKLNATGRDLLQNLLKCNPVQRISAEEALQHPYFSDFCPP
Sequence of Cyclin-dependent kinase 5/CDK5 activator 1 (Homo sapiens) (Q15078 99-307 partner limits assumed): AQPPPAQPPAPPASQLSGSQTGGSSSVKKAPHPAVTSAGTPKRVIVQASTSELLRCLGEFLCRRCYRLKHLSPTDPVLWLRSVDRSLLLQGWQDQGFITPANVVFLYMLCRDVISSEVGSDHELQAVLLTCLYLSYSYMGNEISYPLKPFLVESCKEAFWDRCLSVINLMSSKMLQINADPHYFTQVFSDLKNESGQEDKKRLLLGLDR

The term IC50 denotes the midpoint of a concentration-inhibition curve. With `CCCNC1=N/C(=C\c2ccc3c(c2)OCO3)C(=O)N1`, the IC50 in experiment [1] came to 2500 nM; in experiment [3], 130 nM; in [4], 240 nM; in experiment [5] it was 120 nM; in experiment [6], 2200 nM; in experiment [7], 7300 nM. The inhibition result (in the experiment filed under Sus scrofa; in [2]) was “inactive” each time.

As to `CCCNC1=N/C(=C\c2ccc3c(c2)OCO3)C(=O)N1c1ccccc1`, the IC50 in experiment [1], in experiment [3], in [4], in experiment [5] and in [6] was more than 10000 nM each time. The inhibition result (in the experiment filed under Sus scrofa; in [8]) was “inactive” in each case.

In the case of `O=C1NC(Nc2ccc3c(c2)OCCO3)=N/C1=C\c1ccc2c(c1)OCO2`, the IC50 in experiment [1] is more than 10000 nM; in [3] it was 320 nM; in [4] it was 170 nM; in experiment [5], 110 nM; in [6], more than 10000 nM; in [7], more than 10000 nM. Further, the inhibition entry (in the experiment filed under Sus scrofa; in experiment [2]) was “inactive” each time.

Turning to `CCNC1=N/C(=C\c2ccc3c(c2)OCO3)C(=O)N1C`, the IC50 in experiment [1] is 7200 nM; in experiment [3], 170 nM; in experiment [4], 580 nM; in experiment [5], 640 nM; in [6] it was 2100 nM; in [7] it was 16000 nM. Besides, the inhibition result (in the experiment listed under Sus scrofa; in [2]) was “inactive” in each case.

In the case of `O=C1NC(NCC2CC2)=N/C1=C\c1ccc2c(c1)OCO2`, the IC50 in experiment [1] was found to be 1500 nM; in experiment [3], 83 nM; in [4], 100 nM; in [5], 47 nM; in experiment [6] it was 610 nM; in experiment [7], 4700 nM. Besides, the inhibition entry (in the experiment listed under Sus scrofa; in [2]) was “inactive” throughout.

With `CC(C)CNC1=N/C(=C\c2ccc3c(c2)OCO3)C(=O)N1C`, the IC50 in [1] was found to be 2000 nM; in [3], 120 nM; in [4], 170 nM; in [5], 210 nM; in experiment [6] it was 900 nM; in [7], 3100 nM. For the same compound, the inhibition result (in the experiment filed under Sus scrofa; in [2]) was “inactive” throughout.

For the compound `CCNC1=N/C(=C\c2ccc3c(c2)OCO3)C(=O)N1`, the IC50 turned out to be 3100 nM in [1]; 400 nM in [3]; 410 nM in [4]; 160 nM in experiment [5]; 3700 nM in experiment [6]; 2400 nM in experiment [7]. In addition, the inhibition result (in the experiment listed under Sus scrofa; in experiment [2]) was “inactive” in each case.

`CN1C(=O)/C(=C/c2ccc3c(c2)OCO3)N=C1NCc1ccccc1`: the IC50 in [1] is 3700 nM; in [3], 200 nM; in [4], 380 nM; in experiment [5] it was 560 nM; in experiment [6], 940 nM; in experiment [7] it was more than 10000 nM. Besides, the inhibition entry (in the experiment listed under Sus scrofa; in experiment [2]) was “inactive” in each case.

Turning to `CN1C(=O)/C(=C/c2ccc3c(c2)OCO3)N=C1NCCN`, the IC50 in experiment [1] stood at 3100 nM; in [3] it was 190 nM; in experiment [4] it was 910 nM; in experiment [5], 710 nM; in experiment [6], 5000 nM; in [7], 910 nM. For the same compound, the inhibition entry (in the experiment filed under Sus scrofa; in [2]) was “inactive” in each case.

Turning to `CCOC(=O)C(=O)NC1=N/C(=C\c2ccc3c(c2)OCO3)C(=O)N1C`, the IC50 in [1] is 7000 nM; in experiment [3], 3100 nM; in [4] it was 6100 nM; in experiment [5], 6500 nM; in experiment [6] it was more than 10000 nM; in [7], more than 10000 nM. In addition, the inhibition result (in the experiment filed under Sus scrofa; in [2]) was “inactive” in each case.

For the compound `COc1ccc(NC2=N/C(=C\c3ccc4c(c3)OCO4)C(=O)N2C)cc1`, the IC50 in experiment [1] is 4100 nM; in [3] it was 450 nM; in experiment [4] it was 240 nM; in [5], 510 nM; in [6], more than 10000 nM; in [7] it was 700 nM. Also, the inhibition entry (in the experiment listed under Sus scrofa; in [2]) was “inactive” in each case.

As to `CN1C(=O)/C(=C/c2ccc3c(c2)OCO3)N=C1NCCN1CCOCC1`, the IC50 is 6200 nM in experiment [1]; 80 nM in [3]; 1200 nM in experiment [4]; 1600 nM in experiment [5]; 8000 nM in experiment [6]; 4000 nM in experiment [7]. Further, the inhibition entry (in the experiment listed under Sus scrofa; in experiment [2]) was “inactive” throughout.

Consider `CN1C(=O)/C(=C/c2ccc3c(c2)OCO3)N=C1NCCO`, for which the IC50 in experiment [1] was more than 10000 nM; in experiment [3], 120 nM; in experiment [4], 7000 nM; in experiment [5] it was 10000 nM; in experiment [6], more than 10000 nM; in experiment [7], 1300 nM. The inhibition result (in the experiment listed under Sus scrofa; in experiment [2]) was “inactive” throughout.

With `CN1C(=O)/C(=C/c2ccc3c(c2)OCO3)N=C1Nc1ccc2c(c1)OCO2`, the IC50 in experiment [1] was more than 10000 nM; in experiment [3], 160 nM; in experiment [4] it was 400 nM; in [5], 100 nM; in [6] it was more than 10000 nM; in experiment [7], 5800 nM. Moreover, the inhibition result (in the experiment filed under Sus scrofa; in experiment [2]) was “inactive” in each case.

`CC(C)CCNC1=N/C(=C\c2ccc3c(c2)OCO3)C(=O)N1C`: the 50% inhibitory concentration (IC50) in [1] was 2100 nM; in [3], 160 nM; in experiment [4], 460 nM; in experiment [5], 560 nM; in experiment [6] it was 960 nM; in experiment [7], 2000 nM. Also, the inhibition entry (in the experiment listed under Sus scrofa; in experiment [2]) was “inactive” throughout.

In the case of `C=CCNC1=N/C(=C\c2ccc3c(c2)OCO3)C(=O)N1C`, the IC50 in experiment [1] is 4200 nM; in experiment [3] it was 200 nM; in experiment [4] it was 440 nM; in experiment [5] it was 620 nM; in experiment [6], 880 nM; in experiment [7] it was 1600 nM. In addition, the inhibition result (in the experiment filed under Sus scrofa; in [2]) was “inactive” throughout.

Turning to `O=C1NC(Nc2ccc3c(c2)OCO3)=N/C1=C\c1ccc2c(c1)OCO2`, the IC50 in experiment [1] is 5000 nM; in experiment [3], 170 nM; in [4] it was 66 nM; in [5], 40 nM; in [6], 360 nM. Besides, the inhibition result in the experiment listed under Sus scrofa was “inactive”.

For `CC(C)NC1=N/C(=C\c2ccc3c(c2)OCO3)C(=O)N1C`, the IC50 came out at 4000 nM in experiment [1]; 260 nM in [3]; 390 nM in experiment [4]; 530 nM in experiment [5]; 2000 nM in [6]. The inhibition result in the experiment filed under Sus scrofa was “inactive”.

As for `CN1C(=O)/C(=C/c2ccc3c(c2)OCO3)N=C1NCCCCCO`, the IC50 in experiment [1] amounted to 6100 nM; in experiment [3], 140 nM; in experiment [4], 2100 nM; in experiment [5], 2000 nM; in experiment [6] it was 7000 nM. The inhibition entry in the experiment filed under Sus scrofa was “inactive”.
